Laboratory results reported in ChEMBL document CHEMBL1153132, “Novel sulfamoyl benzamides as selective CB(2) agonists with improved in vitro metabolic stability” (Bioorg Med Chem Lett, 2010).
The source made the active and inactive calls.

What was measured:
Homo sapiens = organism: Homo sapiens; experiment: Selectivity, ratio of Ki for human CB1 to Ki for human CB2
Summary of the method: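 Ki at each receptor came from displacement of [³H]CP-55940 binding in membranes containing cloned human CB₁ or CB₂ receptor. Ki values are geometric means of at least three separate determinations. Selectivity is Ki CB₁ divided by Ki CB₂.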

Cannabinoid receptor 2 [1] = target: T1, Cannabinoid receptor 2 (Homo sapiens, UniProt P34972); experiment: Displacement of [3H]CP-55940 from human CB2 receptor
Summary of the method: (§1)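 Membranes with cloned human CB1 or CB2 receptors; test ligand displaces [3H]CP-55940; Ki values are geometric means of at least three separate determinations.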
Target sequence in this assay (P34972 whole entry): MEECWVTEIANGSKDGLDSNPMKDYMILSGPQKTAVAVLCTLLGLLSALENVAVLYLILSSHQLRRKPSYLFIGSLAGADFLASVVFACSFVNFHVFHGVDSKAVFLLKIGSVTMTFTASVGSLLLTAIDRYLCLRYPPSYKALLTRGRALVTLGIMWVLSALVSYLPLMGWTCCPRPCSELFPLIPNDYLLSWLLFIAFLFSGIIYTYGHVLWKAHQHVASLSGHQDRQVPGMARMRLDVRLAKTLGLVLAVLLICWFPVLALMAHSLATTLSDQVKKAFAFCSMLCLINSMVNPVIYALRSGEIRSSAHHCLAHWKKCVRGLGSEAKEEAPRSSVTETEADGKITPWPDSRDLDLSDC

Liver microsomes [2] = experiment: Metabolic stability in rat liver microsomes; type: ADME, Microsome
Summary of the method: (§2)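 Parent compound incubated with rat (RLM) or human (HLM) liver microsomes for 30 min; result given as % parent remaining.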

Liver microsomes [3] = experiment: Metabolic stability in human liver microsomes; type: ADME, Microsome; summary of the method: as §2
Cannabinoid receptor 1 = Cannabinoid receptor 1 (Homo sapiens, UniProt P21554); experiment: Displacement of [3H]CP-55940 from human CB1 receptor; summary of the method: as §1
Cannabinoid receptor 2 [4] = target: T2, Cannabinoid receptor 2 (Rattus norvegicus, UniProt Q9QZN9); experiment: Agonist activity at rat brain CB2 receptor by GTPgammaS binding assay; type: functional
T2 sequence (Q9QZN9 whole entry): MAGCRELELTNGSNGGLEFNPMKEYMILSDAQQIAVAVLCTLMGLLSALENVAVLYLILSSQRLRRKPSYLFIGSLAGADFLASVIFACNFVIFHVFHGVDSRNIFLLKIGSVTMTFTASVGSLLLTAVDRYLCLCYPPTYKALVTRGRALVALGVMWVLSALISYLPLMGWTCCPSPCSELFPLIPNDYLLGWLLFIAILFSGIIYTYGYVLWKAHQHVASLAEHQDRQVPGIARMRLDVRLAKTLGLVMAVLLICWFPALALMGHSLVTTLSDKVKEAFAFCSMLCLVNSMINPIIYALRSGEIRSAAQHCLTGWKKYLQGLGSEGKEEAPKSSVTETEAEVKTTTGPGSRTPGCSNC

Cannabinoid receptor 2 [5] = target: T1, Cannabinoid receptor 2; experiment: Inhibition of [3H]CP-55940 binding to human CB2 receptor at 10 uM
Target sequence in this assay (P34972 whole entry, looked up): as the sequence (P34972 whole entry) above

[6] = Tmax in Sprague-Dawley rat at 100 mg/kg, po; type: ADME, organism-based; set-up: dose 100 mg/kg, route oral; settings: in vivo
Summary of the method: (§3)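 Male Sprague-Dawley rats dosed 100 mg/kg po. Cmax and oral F are mean ± SD of three animals; F is referenced to a 1.0 mg/kg iv dose; Tmax is given as median and range.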

[7] = Clearance in Sprague-Dawley rat at 1 mg/kg, iv; type: ADME, organism-based; set-up: dose 1 mg/kg, route intravenous; settings: in vivo
[8] = Oral bioavailability in Sprague-Dawley rat at 100 mg/kg; type: ADME, organism-based; settings: in vivo; summary of the method: as §3
[9] = Volume of distribution at steady state in Sprague-Dawley rat at 1 mg/kg, iv; type: ADME, organism-based; set-up: dose 1 mg/kg, route intravenous; settings: in vivo, read-out: Vdss
[10] = AUC (0 to infinity) in Sprague-Dawley rat at 1 mg/kg, iv; type: ADME, organism-based; set-up: time infinity, dose 1 mg/kg, route intravenous; settings: plasma
[11] = Cmax in Sprague-Dawley rat at 100 mg/kg, po; type: ADME, organism-based; set-up: dose 100 mg/kg, route oral; settings: in vivo; summary of the method: as §3
[12] = Half life in Sprague-Dawley rat at 1 mg/kg, iv; type: ADME, organism-based; set-up: dose 1 mg/kg, route intravenous; settings: in vivo
[13] = AUC (0 to infinity) in Sprague-Dawley rat at 100 mg/kg, po; type: ADME, organism-based; set-up: time infinity, dose 100 mg/kg, route oral; settings: plasma
Rattus norvegicus = experiment: Antiallodynic effect against rat hind paw insition model assessed as paw withdrawal at 30 mg/kg, ip; type: functional, organism-based; set-up: dose 30 mg/kg
Summary of the method: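 Rat hindpaw incision surgery model with vehicle and morphine treatment groups. Mechanical paw withdrawal threshold of the left hindpaw was followed over time. Data are mean ± SEM; one-way ANOVA with post-hoc protected t-test versus the vehicle-treated surgery group.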

Cannabinoid receptor 1, sequence (P21554 whole entry): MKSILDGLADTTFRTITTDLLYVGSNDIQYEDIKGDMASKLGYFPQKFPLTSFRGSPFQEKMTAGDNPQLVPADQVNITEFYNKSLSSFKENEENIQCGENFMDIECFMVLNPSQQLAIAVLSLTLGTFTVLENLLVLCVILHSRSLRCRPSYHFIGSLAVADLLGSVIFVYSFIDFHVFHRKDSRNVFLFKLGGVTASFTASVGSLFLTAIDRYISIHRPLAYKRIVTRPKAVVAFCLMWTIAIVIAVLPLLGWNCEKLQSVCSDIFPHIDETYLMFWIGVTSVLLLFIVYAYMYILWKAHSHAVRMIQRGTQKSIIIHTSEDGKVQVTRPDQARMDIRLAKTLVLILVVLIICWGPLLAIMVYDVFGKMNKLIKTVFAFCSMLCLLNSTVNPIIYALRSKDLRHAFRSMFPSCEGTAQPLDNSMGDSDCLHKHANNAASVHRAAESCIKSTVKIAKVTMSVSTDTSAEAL

| Structure (SMILES) | Ratio Ki (Homo sapiens) | Ki (Cannabinoid receptor 2 [1]) [nM] | Stability (Liver microsomes [2]) [%] | Stability (Liver microsomes [3]) [%] | Ki (Cannabinoid receptor 1) [nM] | EC50 (Cannabinoid receptor 2 [4]) [nM] | other results |
| --- | --- | --- | --- | --- | --- | --- | --- |
| CCCC(C)(C)C(=O)Nc1cc(C)c(C)c(S(=O)(=O)N2CCOCC2)c1 | 86 | 9.7 | 9 | 1 | 830 | 21 | – |
| CCC(C)(C)C(=O)Nc1cc(C)c(C)c(S(=O)(=O)NCC2CC2)c1 | 57 | 66 | – | – | 3800 | 135 | – |
| COCCC(C)(C)C(=O)Nc1cc(C)c(C)c(S(=O)(=O)N2CCOCC2)c1 | – | 110 | – | – | – | – | – |
| Cc1cc(NC(=O)C(C)(C)C)cc(S(=O)(=O)N2CCOCC2)c1C | 78 | 40 | 37 | 52 | 3100 | 90 | – |
| CCC(C)(C)C(=O)Nc1cc(C)c(C)c(S(=O)(=O)N2CCC[C@@H]2CO)c1 | – | 43 | – | – | – | 98 | inhibition (Cannabinoid receptor 2 [5]): 8.3% |
| CCC(C)(C)C(=O)Nc1cc2c(c(S(=O)(=O)N3CCOCC3)c1)CCC2 | 140 | 12 | 9 | 10 | 1700 | 1700 | – |
| Cc1cc(NC(=O)C(C)(C)O)cc(S(=O)(=O)N2CCOCC2)c1C | – | 2080 | – | – | – | – | – |
| CCC(C)(C)C(=O)Nc1cc(C)c(C)c(S(=O)(=O)N2CCCCC2)c1 | 240 | 2.7 | 0 | 0 | 650 | 13 | – |
| Cc1cc(NC(=O)C(C)(C(F)(F)F)C(F)(F)F)cc(S(=O)(=O)N2CCOCC2)c1C | 120 | 6.6 | 22 | 11 | 780 | 11 | – |
| CCC(C)(C)C(=O)Nc1cc(C)c(C)c(S(=O)(=O)N2CCS(=O)(=O)CC2)c1 | – | 8.4 | 10 | 1 | – | 20 | inhibition (Cannabinoid receptor 2 [5]): 18% |
| CCCCC(C)(C)C(=O)Nc1cc(C)c(C)c(S(=O)(=O)N2CCOCC2)c1 | 130 | 1.1 | 0 | 0 | 140 | 82 | – |
| Cc1cc(NC(=O)C(C)(C)c2ccccc2)cc(S(=O)(=O)N2CCOCC2)c1C | – | 120 | – | – | – | – | – |
| CCC(C)(C)C(=O)Nc1cc(C)c(C)c(S(=O)(=O)N2CCCCCC2)c1 | 200 | 9 | 0 | 0 | 1800 | 22 | – |
| CCC(C)(C)C(=O)Nc1ccc(C)c(S(=O)(=O)N2CCOCC2)c1 | – | 290 | – | – | – | – | – |
| Cc1ccc(NC(=O)C2C(C)(C)C2(C)C)cc1S(=O)(=O)N1CCOCC1 | 150 | – | 2 | 1 | – | 11 | – |
| CCC(C)(C)C(=O)Nc1cc(S(=O)(=O)N2CCOCC2)c(C)c(C)c1C | – | 410 | – | – | – | – | – |
| CCC(C)(C)C(=O)Nc1cc(S(=O)(=O)N2CCOCC2)cc(C)c1C | – | – | – | – | – | – | inhibition (Cannabinoid receptor 2 [5]): 15% |
| Cc1cc(NC(=O)C2C(C)(C)C2(C)C)cc(S(=O)(=O)N2CCOCC2)c1C | 69 | 16 | 31 | 17 | 1100 | 66 | – |
| CCC(C)(C)C(=O)Nc1cc(C)c(C)c(S(=O)(=O)N2CCSC2)c1 | 300 | 6.9 | 0 | 0 | 2100 | 12 | – |
| CCC(C)(C)C(=O)Nc1cc(S(=O)(=O)N2CCOCC2)c(C)cc1C | – | 760 | – | – | – | – | – |
| CCC(C)(C)C(=O)Nc1cc2c(c(S(=O)(=O)N3CCOCC3)c1)CCCC2 | 100 | 14 | 2 | 1 | 1400 | 1400 | – |
| CCC(C)(C)C(=O)Nc1cc(C)c(C)c(S(=O)(=O)NC2CCCC2)c1 | 36 | 94 | – | – | 3400 | 98 | – |
| CCC(C)(C)C(=O)Nc1cc(C)c(C)c(S(=O)(=O)N2CC[C@H](O)C2)c1 | – | 90 | – | – | – | 73 | inhibition (Cannabinoid receptor 2 [5]): 6.3% |
| CCC(C)(C)C(=O)Nc1cc(C)c(C)c(S(=O)(=O)N2CCOCC2)c1 | 150 | 17 | 28 | 17 | 2500 | 38 | Tmax [6]: 6 h; clearance [7]: 70 mL/min/kg; bioavailability [8]: 22%; Vd [9]: 2.5 L/kg; AUC(0-inf) [10]: 237 ng·h/mL; Cmax [11]: 1220 ng/mL; half-life [12]: 0.7 h; AUC(0-inf) [13]: 4800 ng·h/mL; Activity (Rattus norvegicus): Active |
